697 NFkB inh = inhibitors of the PMA/ionomycin-induced NF-kB reporter in 697 B cells. AID 435022. inhibition, % at 4 µM. 330,000 tested, 0.33% active. 697 B-cell NF-kB luciferase reporter, 16 h; in the data active means inhibition above about 35%
Jurkat NFkB inh = inhibitors of the PMA/ionomycin-induced NF-kB reporter in Jurkat cells. PMA/ionomycin-induced NF-kB luciferase reporter, luminescence. inhibition, % at 4 µM. 330,000 tested, 0.53% active. AID 435003; in the data active means inhibition above about 50%
MPTP inh = inhibitors of mitochondrial permeability transition pore; isolated mouse mitochondria, Ca2+ swelling absorbance, 30 min; inhibition, % at 10 µM; 360,000 tested, 1.4% active; AID 602449;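 active means inhibition of 50% or more, scaled per plate between neutral and stimulator controls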;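 further: 0% = DMSO wells given calcium and 100% = 1 mM EGTA wells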
NR2E3 ag-1 = agonists of human nuclear receptor NR2E3; Q9Y5X4; GST-NR2E3/biotin-RetCOR TR-FRET, 1536-well; inhibition of corepressor binding, % at 4.78 µM; 320,000 tested, 0.12% active; AID 2300;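 active means percent inhibition above the cutoff of mean plus 3 SD of all tested compounds, set per screening campaign, cut at about 20% in these data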;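 further: 0% = DMSO wells and 100% = biotin wells as full block of FRET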
Target sequence (Q9Y5X4 whole entry, looked up): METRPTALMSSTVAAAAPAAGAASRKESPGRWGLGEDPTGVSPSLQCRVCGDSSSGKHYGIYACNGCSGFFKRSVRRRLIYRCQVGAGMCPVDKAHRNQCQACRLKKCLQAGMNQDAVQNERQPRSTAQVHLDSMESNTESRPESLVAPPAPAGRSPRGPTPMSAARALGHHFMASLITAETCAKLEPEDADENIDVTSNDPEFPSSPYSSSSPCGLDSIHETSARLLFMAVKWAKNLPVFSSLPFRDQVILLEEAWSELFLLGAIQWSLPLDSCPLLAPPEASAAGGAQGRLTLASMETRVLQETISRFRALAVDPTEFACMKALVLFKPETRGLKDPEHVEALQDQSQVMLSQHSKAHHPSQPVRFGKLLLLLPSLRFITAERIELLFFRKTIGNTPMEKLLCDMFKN
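System: GST-tagged NR2E3 plus biotinylated RetCOR corepressor; Amount: 1.35 nM GST-tagged NR2E3 final; Dosing: single nominal compound dose of 4.8 µM; Schedule: 5 h incubation at 4 °C; Technique: TR-FRET with europium anti-GST and streptavidin-D2, 340 nm excitation; Controls: biotin wells as high control, 0.6% DMSO wells as low control.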
NR2E3 ag-2 = agonists of human NR2E3 nuclear receptor. Q9Y5X4. CHO-S Gal4-NCOR/VP16-NR2E3 two-hybrid, luciferase. inhibition of corepressor binding, % at 3.98 µM. 360,000 tested, 0.35% active. AID 602229;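 active means inhibition above the mean of all tested compounds plus 3 SD, cut at about 70% in these data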;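 further: 0% = DMSO with NR2E3 transfected cells and 100% = cells lacking NR2E3 construct; higher means lower luciferase signal from less NR2E3 corepressor binding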
aDG glyco up = alpha-DG glycosylation activation; Pro5-aDG cells, alpha-DG glycosylation AlphaScreen (IIH6); 0% Pro5, 100% B10-LARGE cell signal; activation, % at 10 µM; 360,000 tested, 0.22% active;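 active means activation of at least 8% versus controls, or a plate z-score of at least 8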;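 further: Pro5 are CHO cells carrying HIG-tagged alpha-DG that lacks glycosylation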
697 NFkB conf = lowers PMA/ionomycin-induced NF-kB signal in 697 B cells; shares compounds with 697 NFkB inh; 697 B-cell NF-kB luciferase, 16 h; inhibition, % at 4 µM; 2,000 tested, 35% active; AID 449746; in the data active means inhibition mostly above about 28%, no sharp cut-off; inactive means mostly below about 22%
Starred values were filed as active, the others as inactive; i = inactive; / = no result given. Sampled rows, rich in hits. Any-hit rate of the full collection: about 2.4%.

SMILES	697 NFkB inh	Jurkat NFkB inh	MPTP inh	NR2E3 ag-1	NR2E3 ag-2	aDG glyco up	697 NFkB conf
O=C(NCc1cccnc1)/C(=C/c1ccc(-c2cccc(Cl)c2)o1)S(=O)(=O)c1ccccc1	-3	4	-2	1	22	1	/
c1ccc2nc(-c3nc4ccccc4[nH]3)ccc2c1	-274	-116	5	2	-120	0	-343
O=C(Nc1nc2ccccc2[nH]1)c1cccc([N+](=O)[O-])c1	-101	-73	0	4	-76	0	/
O=C(OCC1OC2C(Oc3nc(=O)ccn32)C1O)c1ccccc1 (stereo not given)	-12	3	0	0	19	0	/
CC1Cc2ccccc2N1C(=O)CSc1ncccn1 (stereo not given)	2	-15	-1	4	-4	0	/
COc1ccccc1NC(=O)/C=C/c1cc([N+](=O)[O-])ccc1OC(F)F	29	4	6	3	3	0	/
O=C(Nc1ccc(-c2cn3ccccc3n2)cc1)c1ccc(Cl)cc1	-40	-6	2	-3	-101	0	/
Cc1ccc(C(=O)OCC(=O)N(CC(C)C)c2c(N)n(Cc3ccccc3)c(=O)[nH]c2=O)o1	40*	16	0	3	-10	0	26*
CC1Cc2ccccc2N1S(=O)(=O)c1cnc(Cl)c(Cl)c1 (stereo not given)	45*	-1	1	0	-9	0	33*
Cc1cc(C)n(CC(=O)NNC(=O)c2cccc(C(F)(F)F)c2)n1	14	9	-1	-1	-21	0	/
COC(=O)c1ccccc1NC(=O)c1ccc(-c2ccc(Br)cc2)o1	-367	7	1	-1	-12	0	-286
CCc1cccc(NC(=O)c2ccc(CNc3c(N4CCCC4)c(=O)c3=O)cc2)c1	42*	20	2	-1	6	0	33*
CN(C)CCCN=Cc1c(-c2ccccc2)[nH]n(-c2nc3ccccc3s2)c1=O	42*	13	-2	2	-31	0	44*
CCCCOc1c(Br)cc(CNCCCN2CCOCC2)cc1OC	-39	1	9	2	-14	1	/
CCOc1cc(/C=C2\N=C(SC(C)C(N)=O)N(c3ccc(OC(F)F)cc3)C2=O)ccc1O (stereo not given)	41*	0	1	0	8	1	18
Cc1ccc(C)c(N2CCN(S(=O)(=O)c3ccc4c(c3)CC(C)N4C(=O)C3CC3)CC2)c1 (stereo not given)	-4	16	0	2	-14	0	/
O=c1nc(Nc2ccc(OCc3ccccc3)cc2)sc2ncccc12	i	-55	2	0	0	0	i
Cc1scc(C(=O)N2CCN(c3ccc(Cl)cc3)CC2)c1C	-6	-2	-1	4	13	0	/
CCCCCc1c(C)nc(Nc2nc(C)c3cc(OC)ccc3n2)[nH]c1=O	39*	31	-3	6	-20	1	4
COc1ccccc1Nc1ccc(S(=O)(=O)N2CCCCC2)cc1[N+](=O)[O-]	-3	3	2	0	11	0	/
Cn1c(=O)cc(OCCCC(=O)NC2CCCC2)c2ccccc21	69*	4	-2	-3	-9	0	46*
Cc1csc(NC(=O)c2cc3ccccc3o2)n1	36*	-135	0	1	-146	0	14
CCCC1=NN2C(=N)/C(=C\c3cc(C)n(Cc4ccccc4)c3C)C(=O)N=C2S1	-2	-3	32	5	13	0	/
O=C(O)c1ccc(OCc2cn3ccccc3n2)cc1	-10	-11	0	-5	-23	0	/
COc1ccc(-c2ccc(C)cc2)cc1[C@H]1[C@H]2C=CC[C@@H](C)[C@@H]2C(=O)N1Cc1ccccc1	41*	14	-1	1	-35	0	49*
SMILES	697 NFkB inh	Jurkat NFkB inh	MPTP inh	NR2E3 ag-1	NR2E3 ag-2	aDG glyco up	697 NFkB conf
CCOC(=O)[C@]12CCC=C1N(Cc1ccc3c(c1)OCO3)C(=O)[C@H](CC(=O)N1CCOCC1)C2	/	/	2	/	-38	0	/
CCOC(=O)c1c(/N=C/c2ccc(C)cc2O)sc2c1CCN(C)C2	4	-3	3	-2	13	0	/
CSc1ccc(/C=N/N2CCN(C)CC2)cc1	-42	-88	0	-5	-26	0	/
O=C(Nc1nc(-c2cc(F)ccc2F)cs1)c1ccccn1	-43	-19	1	0	-16	0	/
COCCCNC(=O)COc1ccc(-c2nccc(-c3ccccn3)n2)cc1	53*	3	-3	2	3	0	63*
Nc1ccc(-c2ncc(-c3ccccc3)o2)cc1	40*	-124	-2	9	32	0	-6
COc1ccc(Br)cc1/C=C(\C(=O)O)c1ccc(S(=O)(=O)N2CCCCC2)s1	8	9	-1	1	-8	0	/
CC(=O)Nc1sc2c(c1C(c1ccc(F)cc1)N1CCOCC1)CCCC2 (stereo not given)	37*	-6	-1	-2	-12	0	-19
COc1cccc(OC)c1OCCN1CCC(C(=O)NC(c2ccc3c(c2)OCO3)c2ccccn2)CC1 (stereo not given)	/	/	-1	/	7	0	/
O=C(Nc1ccc(F)cc1)Nc1cc(S(=O)(=O)N2CCOCC2)ccc1N1CCCC1	21	-1	0	-5	-8	0	/
CCOCCCNC(=S)N1CCC(C(=O)c2ccc3c(c2)OCCO3)CC1	101*	-7	-2	-2	-16	0	19
Cc1noc(NS(=O)(=O)c2ccc(NC(=O)c3ccc(Cl)c(S(=O)(=O)N(C)c4ccccc4)c3)cc2)c1C	-34	2	-3	/	-2	0	/
CCOc1ccc(-c2nnc(SCC(=O)Nc3cc(C)on3)o2)cc1	35	-17	-1	1	-14	0	41*
O=C(CN1C(=O)C(c2ccccc2)Oc2cccnc21)NCc1ccccc1F (stereo not given)	12	4	-1	-1	10	1	/
COc1ccccc1NC(=O)c1cc2c(s1)-c1ccccc1S(=O)(=O)C2	30	14	1	-1	4	0	/
Cc1ccc(S(=O)(=O)Nc2ccc3c(c2)n(C)c(=O)n3C)cc1	47*	-10	1	1	33	0	29*
COc1ccccc1NC(=O)N1CCN(c2ccc3nnc(-c4ccc(F)cc4)n3n2)CC1	35*	7	0	2	-5	0	9
CN1CCN(C(=O)/C(=C/c2cn(S(=O)(=O)N(C)C)c3ccccc23)NC(=O)c2ccccc2F)CC1	9	-3	-2	0	-10	0	/
O=C(NCc1ccccc1)C1=C[C@H](C2CCCCC2)C[C@H](OCc2ccc(CO)cc2)O1	i	7	-2	5	-11	0	-23

Screens from PubChem BioAssay.
